Source: ChEMBL document CHEMBL4028903 (J Med Chem, 2017)
≈ marks a conversion by molar mass, not a printed value. Calls of active or inactive are those of the source. The rule behind the calls is not given here.

Experiments:
[1] = molecular target: T1, Bile acid receptor (Homo sapiens, UniProt Q96RI1); experiment: Agonist activity at human FXR expressed in HEK293T cells assessed as BSEP promoter driven cellular transcriptional activity after 24 hrs by luciferase reporter gene assay; format: cell-based, HEK-293T
T1 sequence (Q96RI1 whole entry): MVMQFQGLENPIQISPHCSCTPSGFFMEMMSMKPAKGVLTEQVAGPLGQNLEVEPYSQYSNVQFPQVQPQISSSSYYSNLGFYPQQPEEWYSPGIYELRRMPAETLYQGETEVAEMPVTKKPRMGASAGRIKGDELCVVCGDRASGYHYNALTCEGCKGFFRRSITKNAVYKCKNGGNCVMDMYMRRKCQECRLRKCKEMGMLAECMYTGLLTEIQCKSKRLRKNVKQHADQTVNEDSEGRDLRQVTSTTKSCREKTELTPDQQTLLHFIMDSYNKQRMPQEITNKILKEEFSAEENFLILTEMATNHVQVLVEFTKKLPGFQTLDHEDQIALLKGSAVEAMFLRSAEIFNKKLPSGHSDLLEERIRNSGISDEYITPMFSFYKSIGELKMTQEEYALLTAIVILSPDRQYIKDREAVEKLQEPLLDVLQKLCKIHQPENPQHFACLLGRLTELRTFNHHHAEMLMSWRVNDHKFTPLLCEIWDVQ

[2] = molecular target: T1, Bile acid receptor; experiment: Agonist activity at recombinant human GST-tagged FXR ligand binding domain (193 to 472 residues) expressed in baculovirus infected insect cells assessed as induction of interaction with biotin labelled SRC-1 after 1 hr by HTRF assay
[3] = Cmax in rat at 10 mg/kg, po administered via gavage by LC-MS/MS analysis; format: ADME, organism-based; design: dose 10 mg/kg, route oral; details: in vivo
In short: (§1)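 Rats were dosed IV as a solution in 75% PEG300:25% D5W, or orally as a suspension in 0.5% methylcellulose, 0.5% Tween80 and 99% water.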

[4] = Volume of distribution at steady state in rat at 3 mg/kg, iv by LC-MS/MS analysis; format: ADME, organism-based; details: in vivo, read-out: Vdss; in short: as §1
[5] = Dissociation constant, pKa of compound; format: physicochemical
[6] = Extraction ratio in human liver microsomes; format: ADME, microsome; details: read-out: ERH
[7] = Terminal half life in rat at 3 mg/kg, iv by LC-MS/MS analysis; format: ADME, organism-based; details: in vivo, read-out: beta t1/2 (converted); in short: as §1
[8] = Solubility of the compound in fasted state simulated intestinal fluid at pH 6.8; format: physicochemical
[9] = Extraction ratio in rat liver microsomes; format: ADME, microsome; details: read-out: ERH
[10] = Oral bioavailability in rat at 10 mg/kg administered via gavage by LC-MS/MS analysis; format: ADME, organism-based; details: in vivo; in short: as §1
[11] = Clearance in rat at 3 mg/kg, iv by LC-MS/MS analysis; format: ADME, organism-based; details: in vivo; in short: as §1
[12] = AUC in rat at 10 mg/kg, po administered via gavage by LC-MS/MS analysis; format: ADME, organism-based; details: in vivo; in short: as §1
[13] = molecular target: T2, G-protein coupled bile acid receptor 1 (Mus musculus, UniProt Q80SS6); experiment: Agonist activity at mouse TGR5
T2 sequence (Q80SS6 whole entry): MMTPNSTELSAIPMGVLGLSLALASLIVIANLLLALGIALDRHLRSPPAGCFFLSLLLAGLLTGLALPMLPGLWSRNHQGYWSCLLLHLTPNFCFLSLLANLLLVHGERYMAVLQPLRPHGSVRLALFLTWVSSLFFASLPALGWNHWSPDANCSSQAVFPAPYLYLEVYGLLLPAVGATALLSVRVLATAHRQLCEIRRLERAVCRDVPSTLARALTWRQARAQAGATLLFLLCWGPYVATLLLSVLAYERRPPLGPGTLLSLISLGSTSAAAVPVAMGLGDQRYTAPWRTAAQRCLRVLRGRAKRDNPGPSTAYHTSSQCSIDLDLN

[14] = molecular target: T3, G-protein coupled bile acid receptor 1 (Homo sapiens, UniProt Q8TDU6); experiment: Agonist activity at human TGR5
T3 sequence (Q8TDU6 whole entry): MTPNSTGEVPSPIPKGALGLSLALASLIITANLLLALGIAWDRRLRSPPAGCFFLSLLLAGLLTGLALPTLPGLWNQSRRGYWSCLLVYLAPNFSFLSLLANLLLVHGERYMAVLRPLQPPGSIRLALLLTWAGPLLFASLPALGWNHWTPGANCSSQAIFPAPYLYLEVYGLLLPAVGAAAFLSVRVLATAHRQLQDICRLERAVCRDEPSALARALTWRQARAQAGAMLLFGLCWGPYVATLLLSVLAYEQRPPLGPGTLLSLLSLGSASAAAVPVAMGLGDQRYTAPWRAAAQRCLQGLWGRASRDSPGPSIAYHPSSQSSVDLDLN

[15] = molecular target: T3, G-protein coupled bile acid receptor 1; experiment: Agonist activity at human TGR5 relative to control; details: read-out: Efficacy
[16] = tested on: Rattus norvegicus; experiment: In vivo agonist activity at FXR in Sprague-Dawley rat assessed as induction of SHP mRNA level in ileum at 0.3 mg/kg, po administered as single dose after 7 hrs post dose by qPCR analysis; format: functional, organism-based
[17] = tested on: Rattus norvegicus; experiment: In vivo agonist activity at FXR in po dosed Sprague-Dawley rat assessed as induction of BSEP mRNA level in liver administered as single dose measured 7 hrs post dose by qPCR analysis
[18] = tested on: Rattus norvegicus; experiment: In vivo agonist activity at FXR in po dosed Sprague-Dawley rat assessed as induction of SHP mRNA level in liver administered as single dose after 7 hrs post dose by qPCR analysis; format: functional, organism-based
[19] = tested on: Rattus norvegicus; experiment: In vivo agonist activity at FXR in po dosed Sprague-Dawley rat assessed as induction of BSEP mRNA level in liver administered as single dose after 7 hrs post dose by qPCR analysis; format: functional, organism-based
[20] = tested on: Rattus norvegicus; experiment: In vivo agonist activity at FXR in Sprague-Dawley rat assessed as induction of FGF15 mRNA level in ileum at 0.3 mg/kg, po administered as single dose after 7 hrs post dose by qPCR analysis; format: functional, organism-based
[21] = tested on: Rattus norvegicus; experiment: In vivo agonist activity at FXR in Sprague-Dawley rat assessed as induction of SHP mRNA level in liver at 1 mg/kg, po administered as single dose after 7 hrs post dose by qPCR analysis relative to control; format: functional
[22] = tested on: Rattus norvegicus; experiment: In vivo agonist activity at FXR in po dosed Sprague-Dawley rat assessed as induction of SHP mRNA level in ileum administered as single dose measured 7 hrs post dose by qPCR analysis; format: functional, organism-based

| SMILES | EC50 [1] [nM] | EC50 [2] [nM] | Cmax [3] [nM] | Vd [4] [L/kg] | pKa [5] | hepatic extraction ratio [6] | half-life [7] [h] | solubility [8] [µM] | hepatic extraction ratio [9] | bioavailability [10] [%] | clearance [11] [mL/min/kg] | AUC [12] [µM·h] | other results |
| --- | --- | --- | --- | --- | --- | --- | --- | --- | --- | --- | --- | --- | --- |
| O=C(O)c1ccc2nc(N3CC(OCc4c(-c5ccccc5OC(F)(F)F)noc4C4CC4)C3)sc2c1 | 8400 | 1580 | – | – | – | – | – | – | – | – | – | – | – |
| COc1cc(C(=O)O)cc2sc(N3C4CCC3CC(OCc3c(-c5ccccc5OC(F)(F)F)noc3C3CC3)C4)nc12 (stereo not given) | 0.42 | 0.57 | 1990 | 0.26 | 4.5 | 0.64 | 0.7 | 75 (≈ 46.2 µg/mL) | 0.5 | 9 | 9 | 2.67 | – |
| Cc1cc(C(=O)O)cc2sc(N3C4CCC3CC(OCc3c(-c5ccccc5OC(F)(F)F)noc3C3CC3)C4)nc12 (stereo not given) | 0.82 | 0.49 | 86 | 0.84 | 5.5 | < 0.21 | 1 | < 10 | < 0.18 | 3 | 14 | 0.832 | – |
| O=C(O)c1ccc2nc(N3CC[C@@H](OCc4c(-c5c(Cl)cccc5Cl)noc4C4CC4)C3)sc2c1 | 9200 | 3060 | – | – | – | – | – | – | – | – | – | – | – |
| CC[C@H]1[C@@H](O)[C@@H]2[C@H](CC[C@]3(C)[C@@H]([C@H](C)CCC(=O)O)CC[C@@H]23)[C@@]2(C)CC[C@@H](O)C[C@@H]12 [OBETICHOLIC ACID] | – | – | – | – | – | – | – | – | – | – | – | – | EC50 [13]: 5740 nM |
| CC[C@H]1[C@@H](O)[C@H]2[C@@H]3CC[C@H]([C@H](C)CCC(=O)NCC(=O)O)C3(C)CC[C@@H]2[C@@]2(C)CC[C@@H](O)C[C@@H]12 (single isomer, unassigned) | – | – | – | – | – | – | – | – | – | – | – | – | EC50 [14]: 315 nM; EC50 [13]: 637 nM; Emax [15]: 101% |
| O=C(O)c1ccc2nc(N3CCC(OCc4c(-c5ccccc5C(F)(F)F)noc4C4CC4)CC3)sc2c1 | 70 | 66 | – | – | – | 0.38 | – | 131 (≈ 71.2 µg/mL) | 0.5 | – | – | – | – |
| O=C(O)c1ccc2nc(N3CCC(OCc4c(-c5c(Cl)cccc5Cl)noc4C4CC4)CC3)sc2c1 | 9.5 | 8.3 | 44 | 0.55 | – | 0.81 | 0.34 | 61 (≈ 33.2 µg/mL) | 0.58 | 6 | 50 | 0.39 | – |
| O=C(O)c1ccc2nc(N3C4CCC3CC(OCc3c(-c5ccccc5OC(F)(F)F)noc3C3CC3)C4)sc2c1 (stereo not given) | 0.69 | 0.54 | 173 | 1.1 | 5.1 | < 0.2 | 1 | 110 (≈ 64.4 µg/mL) | 0.51 | 11 | 17 | 1.92 | – |
| O=C(O)c1cc(F)c2nc(N3C4CCC3CC(OCc3c(-c5ccccc5C(F)(F)F)noc3C3CC3)C4)sc2c1 (stereo not given) | 0.54 | 0.46 | 2110 | 0.6 | 4 | 0.36 | 1.8 | 510 (≈ 300 µg/mL) | 0.19 | 14 | 11 | 3.64 | Activity [16]: Active; Activity [17]: Dose-dependent effect; Activity [18]: Dose-dependent effect; Activity [19]: Dose-dependent effect; Activity [20]: Active; fold change (FC) [21]: 6; Activity [22]: Dose-dependent effect |
| O=C(O)c1cc(F)c2nc(N3C4CCC3CC(OCc3c(-c5ccccc5OC(F)F)noc3C3CC3)C4)sc2c1 (stereo not given) | 0.8 | 0.27 | 2120 | 0.7 | 4 | 0.61 | 3.7 | 750 (≈ 439 µg/mL) | 0.4 | 14 | 11 | 3.45 | – |
| O=C(O)c1ccc2nc(N3CCC(OCc4c(-c5ccccc5OC(F)(F)F)noc4C4CC4)CC3)sc2c1 | – | – | 382 | 1.2 | – | – | 1 | 70 (≈ 39.2 µg/mL) | – | 37 | 24 | 4.57 | – |
| CC[C@H]1[C@@H](O)[C@H]2[C@@H]3CC[C@H]([C@H](C)CCC(=O)NCCS(=O)(=O)O)C3(C)CC[C@@H]2[C@@]2(C)CC[C@@H](O)C[C@@H]12 (single isomer, unassigned) | – | – | – | – | – | – | – | – | – | – | – | – | EC50 [14]: 205 nM; EC50 [13]: 906 nM; Emax [15]: 102% |
| O=C(O)c1ccc2nc(N3CCCC(OCc4c(-c5ccccc5OC(F)(F)F)noc4C4CC4)CC3)sc2c1 (stereo not given) | 6.6 | 4.2 | – | – | – | 0.89 | – | 126 (≈ 72.3 µg/mL) | 0.75 | – | – | – | – |
| O=C(O)c1ccc2nc(N3CCC(OCc4c(-c5c(F)cccc5F)noc4C4CC4)CC3)sc2c1 | 88 | – | – | – | – | 0.27 | – | 169 (≈ 86.5 µg/mL) | 0.52 | – | – | – | – |
